Source: ChEMBL document CHEMBL1212913, “Quinazolin-4-one derivatives: A novel class of noncompetitive NR2C/D subunit-selective N-methyl-D-aspartate receptor antagonists” (J Med Chem, 2010)
pIC50: −log10 of the molar value. Calls of active or inactive are those of the source. No cut-off for these calls is given here.

Experiments:
[1] = target: Glutamate NMDA receptor; Grin1/Grin2a (Rattus norvegicus, UniProt P35439+Q00959); experiment: Antagonist activity at rat recombinant NR1-NR2A receptor expressed in Xenopus oocytes at holding potential of -40mV by two-electrode voltage-clamp electrophysiology; type: functional, cell-based, Oocyte; details: read-out: IC50
Chain of Glutamate NMDA receptor; Grin1/Grin2a (Q00959 whole entry, other chains not shown): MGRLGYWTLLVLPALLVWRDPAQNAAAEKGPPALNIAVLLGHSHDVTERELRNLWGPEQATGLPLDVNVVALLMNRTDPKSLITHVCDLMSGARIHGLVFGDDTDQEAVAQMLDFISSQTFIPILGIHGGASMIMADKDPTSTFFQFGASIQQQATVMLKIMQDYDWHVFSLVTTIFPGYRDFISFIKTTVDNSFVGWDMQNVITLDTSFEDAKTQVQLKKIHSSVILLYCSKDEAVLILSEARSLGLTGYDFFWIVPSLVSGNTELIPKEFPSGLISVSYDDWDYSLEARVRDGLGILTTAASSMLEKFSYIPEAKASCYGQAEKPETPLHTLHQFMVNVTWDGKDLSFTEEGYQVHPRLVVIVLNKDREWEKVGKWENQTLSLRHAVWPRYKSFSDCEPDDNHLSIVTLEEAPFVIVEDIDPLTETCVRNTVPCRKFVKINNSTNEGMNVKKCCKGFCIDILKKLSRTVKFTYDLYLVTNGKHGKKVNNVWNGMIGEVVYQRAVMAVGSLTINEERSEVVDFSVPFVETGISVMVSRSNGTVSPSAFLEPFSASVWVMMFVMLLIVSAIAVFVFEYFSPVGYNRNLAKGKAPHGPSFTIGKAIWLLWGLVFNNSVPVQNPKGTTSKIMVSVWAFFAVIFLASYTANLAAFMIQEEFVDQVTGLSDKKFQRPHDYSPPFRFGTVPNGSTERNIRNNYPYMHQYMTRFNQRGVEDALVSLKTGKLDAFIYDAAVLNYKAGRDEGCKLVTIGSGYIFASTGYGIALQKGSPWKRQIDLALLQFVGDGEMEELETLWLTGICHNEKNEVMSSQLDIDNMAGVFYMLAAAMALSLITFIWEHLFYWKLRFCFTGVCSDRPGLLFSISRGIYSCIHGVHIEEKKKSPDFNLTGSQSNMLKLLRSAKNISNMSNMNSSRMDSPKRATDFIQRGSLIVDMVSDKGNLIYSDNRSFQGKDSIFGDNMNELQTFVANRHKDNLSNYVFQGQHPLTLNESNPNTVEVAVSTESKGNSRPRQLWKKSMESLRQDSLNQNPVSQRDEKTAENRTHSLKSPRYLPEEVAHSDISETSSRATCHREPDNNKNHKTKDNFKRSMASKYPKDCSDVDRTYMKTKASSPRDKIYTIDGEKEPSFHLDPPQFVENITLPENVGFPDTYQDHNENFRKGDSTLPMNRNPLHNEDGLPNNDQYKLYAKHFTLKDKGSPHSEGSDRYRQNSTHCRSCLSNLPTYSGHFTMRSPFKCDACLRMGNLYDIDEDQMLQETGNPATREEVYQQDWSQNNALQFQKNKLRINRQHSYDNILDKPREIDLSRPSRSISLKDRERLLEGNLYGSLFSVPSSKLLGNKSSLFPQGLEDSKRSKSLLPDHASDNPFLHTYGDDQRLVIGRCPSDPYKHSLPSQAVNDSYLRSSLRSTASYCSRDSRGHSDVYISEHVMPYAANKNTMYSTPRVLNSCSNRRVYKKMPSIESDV
Procedure, shortened: (§1)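 Oocytes expressing rat NR1-1a with NR2A, NR2B, NR2C or NR2D, clamped at −40 mV in Ba2+/HEPES recording solution pH 7.4, 23°C. Current evoked by 100 μM glutamate plus 30 μM glycine. Final DMSO 0.05-0.5%, 5-7 inhibitor concentrations, ≥4 oocytes each. IC50 from Hill fit of normalized mean composite data. […] Some NR2A oocytes given BAPTA-AM or K-BAPTA.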

[2] = target: Glutamate NMDA receptor; Grin1/Grin2b (Rattus norvegicus, UniProt P35439+Q00960); experiment: Antagonist activity at rat recombinant NR1-NR2B receptor expressed in Xenopus oocytes at holding potential of -40mV by two-electrode voltage-clamp electrophysiology; type: functional, cell-based, Oocyte; details: read-out: IC50; procedure, shortened: as §1
Chain of Glutamate NMDA receptor; Grin1/Grin2b (Q00960 whole entry, other chains not shown): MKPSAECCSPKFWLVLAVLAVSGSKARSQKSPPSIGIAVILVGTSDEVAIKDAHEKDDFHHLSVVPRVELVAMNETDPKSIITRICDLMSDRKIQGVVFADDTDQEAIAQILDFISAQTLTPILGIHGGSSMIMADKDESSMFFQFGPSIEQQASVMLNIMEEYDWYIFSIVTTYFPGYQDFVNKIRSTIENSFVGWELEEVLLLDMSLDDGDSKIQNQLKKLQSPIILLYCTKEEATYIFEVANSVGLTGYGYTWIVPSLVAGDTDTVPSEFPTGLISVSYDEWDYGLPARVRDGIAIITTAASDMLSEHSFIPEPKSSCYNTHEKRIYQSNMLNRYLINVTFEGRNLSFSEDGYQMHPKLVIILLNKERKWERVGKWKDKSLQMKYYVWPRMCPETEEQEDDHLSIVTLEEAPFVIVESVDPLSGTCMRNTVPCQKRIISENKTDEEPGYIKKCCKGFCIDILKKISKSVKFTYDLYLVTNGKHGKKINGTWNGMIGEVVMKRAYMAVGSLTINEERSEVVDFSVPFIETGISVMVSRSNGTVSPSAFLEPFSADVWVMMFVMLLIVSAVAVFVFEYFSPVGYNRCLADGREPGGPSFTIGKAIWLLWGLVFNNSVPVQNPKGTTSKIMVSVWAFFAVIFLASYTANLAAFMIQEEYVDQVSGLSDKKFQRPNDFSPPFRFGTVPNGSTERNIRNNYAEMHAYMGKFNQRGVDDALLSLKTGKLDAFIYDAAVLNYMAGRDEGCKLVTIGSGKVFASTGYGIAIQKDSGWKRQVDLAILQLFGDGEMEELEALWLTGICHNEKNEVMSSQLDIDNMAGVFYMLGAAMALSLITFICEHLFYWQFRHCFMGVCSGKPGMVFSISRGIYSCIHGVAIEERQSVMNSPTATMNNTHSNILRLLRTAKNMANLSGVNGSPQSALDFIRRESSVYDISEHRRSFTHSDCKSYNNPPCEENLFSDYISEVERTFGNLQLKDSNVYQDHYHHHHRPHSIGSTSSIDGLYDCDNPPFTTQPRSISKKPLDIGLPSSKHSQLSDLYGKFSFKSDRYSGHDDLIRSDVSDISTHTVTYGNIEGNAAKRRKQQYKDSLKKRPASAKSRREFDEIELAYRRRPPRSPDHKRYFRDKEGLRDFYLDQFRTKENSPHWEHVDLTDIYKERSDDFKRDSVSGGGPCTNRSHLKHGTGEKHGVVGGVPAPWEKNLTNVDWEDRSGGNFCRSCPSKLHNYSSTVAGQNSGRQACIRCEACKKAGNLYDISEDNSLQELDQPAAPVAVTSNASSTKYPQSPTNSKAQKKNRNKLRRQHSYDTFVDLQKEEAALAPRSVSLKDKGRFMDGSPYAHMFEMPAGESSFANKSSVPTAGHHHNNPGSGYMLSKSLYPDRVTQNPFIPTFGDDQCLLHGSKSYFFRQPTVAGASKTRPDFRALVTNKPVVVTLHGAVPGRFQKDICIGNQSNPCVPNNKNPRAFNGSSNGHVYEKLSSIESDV

[3] = target: Glutamate NMDA receptor; Grin1/Grin2c (Rattus norvegicus, UniProt P35439+Q00961); experiment: Antagonist activity at rat recombinant NR1-NR2C receptor expressed in Xenopus oocytes at holding potential of -40mV by two-electrode voltage-clamp electrophysiology; type: functional, cell-based, Oocyte; procedure, shortened: as §1
Chain of Glutamate NMDA receptor; Grin1/Grin2c (Q00961 whole entry, other chains not shown): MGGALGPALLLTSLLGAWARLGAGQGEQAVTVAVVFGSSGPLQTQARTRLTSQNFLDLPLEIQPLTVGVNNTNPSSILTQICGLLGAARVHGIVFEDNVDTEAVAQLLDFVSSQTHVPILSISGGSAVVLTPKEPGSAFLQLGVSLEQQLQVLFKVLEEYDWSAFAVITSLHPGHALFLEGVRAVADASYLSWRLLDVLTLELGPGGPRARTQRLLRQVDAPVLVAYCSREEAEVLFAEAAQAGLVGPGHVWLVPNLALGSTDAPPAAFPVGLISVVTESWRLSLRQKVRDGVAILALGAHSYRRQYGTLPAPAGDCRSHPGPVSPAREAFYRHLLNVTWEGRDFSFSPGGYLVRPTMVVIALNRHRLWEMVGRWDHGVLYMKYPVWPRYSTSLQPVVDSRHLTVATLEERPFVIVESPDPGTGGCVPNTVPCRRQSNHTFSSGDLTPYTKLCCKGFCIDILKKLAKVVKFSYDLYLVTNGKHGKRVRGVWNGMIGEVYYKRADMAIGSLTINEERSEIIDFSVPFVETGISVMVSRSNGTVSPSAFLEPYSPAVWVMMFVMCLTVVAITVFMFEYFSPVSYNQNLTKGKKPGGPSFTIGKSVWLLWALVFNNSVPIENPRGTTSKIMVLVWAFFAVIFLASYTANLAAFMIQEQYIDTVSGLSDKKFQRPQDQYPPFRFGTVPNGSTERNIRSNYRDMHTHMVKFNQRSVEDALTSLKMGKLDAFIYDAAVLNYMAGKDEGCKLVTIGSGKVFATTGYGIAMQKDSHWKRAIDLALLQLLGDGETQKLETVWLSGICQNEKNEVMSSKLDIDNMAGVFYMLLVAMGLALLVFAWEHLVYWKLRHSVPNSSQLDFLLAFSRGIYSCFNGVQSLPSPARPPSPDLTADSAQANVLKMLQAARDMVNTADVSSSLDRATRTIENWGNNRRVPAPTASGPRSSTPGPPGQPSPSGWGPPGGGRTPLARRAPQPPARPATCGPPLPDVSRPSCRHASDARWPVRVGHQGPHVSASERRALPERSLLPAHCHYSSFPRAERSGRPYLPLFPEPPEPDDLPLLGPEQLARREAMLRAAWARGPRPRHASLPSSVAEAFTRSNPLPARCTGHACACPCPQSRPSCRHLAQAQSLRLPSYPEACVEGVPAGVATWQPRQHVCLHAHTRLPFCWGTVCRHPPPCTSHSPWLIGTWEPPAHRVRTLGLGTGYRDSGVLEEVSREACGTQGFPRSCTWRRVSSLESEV

[4] = target: Ionotropic glutamate receptor NMDA 1/2D (Rattus norvegicus, UniProt P35439+Q62645); experiment: Antagonist activity at rat recombinant NR1-NR2D receptor expressed in Xenopus oocytes at holding potential of -40mV by two-electrode voltage-clamp electrophysiology; type: functional, cell-based, Oocyte
Procedure, shortened: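 Oocytes expressing rat NR1-1a with NR2A, NR2B, NR2C or NR2D, clamped at −40 mV in Ba2+/HEPES recording solution pH 7.4, 23°C. Current evoked by 100 μM glutamate plus 30 μM glycine. Final DMSO 0.05-0.5%, 5-7 inhibitor concentrations, ≥4 oocytes each. IC50 from Hill fit of normalized mean composite data. Some NR2A oocytes given BAPTA-AM or K-BAPTA.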

Glutamate receptor 1 = Glutamate receptor 1 (Rattus norvegicus, UniProt P19490); experiment: Antagonist activity at rat recombinant GLuR1 expressed in Xenopus oocytes assessed as inhibition of glutamate-induced current by two-electrode voltage-clamp electrophysiology; type: functional, cell-based, Oocyte
Chain of Glutamate receptor 1 (P19490 whole entry, the tested form may be a part): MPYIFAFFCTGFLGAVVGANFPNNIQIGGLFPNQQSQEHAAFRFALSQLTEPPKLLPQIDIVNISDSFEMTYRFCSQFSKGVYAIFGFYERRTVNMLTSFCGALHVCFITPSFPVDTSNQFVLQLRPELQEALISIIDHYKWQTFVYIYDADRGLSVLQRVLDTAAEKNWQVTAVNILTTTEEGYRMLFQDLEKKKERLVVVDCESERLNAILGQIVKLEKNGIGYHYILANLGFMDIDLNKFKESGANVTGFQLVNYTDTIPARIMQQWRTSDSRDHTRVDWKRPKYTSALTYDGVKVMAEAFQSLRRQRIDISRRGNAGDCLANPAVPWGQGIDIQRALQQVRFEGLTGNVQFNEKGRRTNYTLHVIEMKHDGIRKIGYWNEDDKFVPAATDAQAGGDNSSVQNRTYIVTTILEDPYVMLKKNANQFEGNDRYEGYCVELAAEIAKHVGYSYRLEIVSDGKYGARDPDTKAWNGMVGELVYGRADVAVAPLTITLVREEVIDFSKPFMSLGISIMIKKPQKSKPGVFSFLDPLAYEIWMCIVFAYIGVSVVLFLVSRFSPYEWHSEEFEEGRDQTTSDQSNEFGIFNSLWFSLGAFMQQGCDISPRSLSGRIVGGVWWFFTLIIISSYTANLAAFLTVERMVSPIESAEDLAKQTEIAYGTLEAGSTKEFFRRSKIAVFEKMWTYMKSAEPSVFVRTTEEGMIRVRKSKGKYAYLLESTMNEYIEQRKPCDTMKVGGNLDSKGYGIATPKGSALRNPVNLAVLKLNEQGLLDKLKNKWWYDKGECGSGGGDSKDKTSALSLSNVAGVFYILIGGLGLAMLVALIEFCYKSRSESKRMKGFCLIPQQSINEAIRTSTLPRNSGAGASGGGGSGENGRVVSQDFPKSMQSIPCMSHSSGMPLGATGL
Procedure, shortened: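 Two-electrode voltage clamp at −40 mV on Xenopus oocytes expressing rat GluR1, perfused with 90 NaCl, 1.0 KCl, 0.5 BaCl2, 0.005 EDTA, 10 HEPES (mM), pH 7.4, 23°C; activated by 100 μM glutamate. From 20 mM DMSO stocks, 5-7 concentrations, ≥4 oocytes each. Hill fit to mean composite curves normalized to control, minimum usually fixed at 0. Response >75% at 100 μM reported as >300 μM.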

[5] = target: Glutamate receptor ionotropic, kainate 2 (Rattus norvegicus, UniProt P42260); experiment: Antagonist activity at rat recombinant GLuR6 expressed in Xenopus oocytes assessed as inhibition of glutamate-induced current by two-electrode voltage-clamp electrophysiology; type: functional, cell-based; details: oocyte
Procedure, shortened: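 Rat GluR6 expressed in Xenopus oocytes, pretreated with 10 μM concanavalin A for 10 min, then activated by 100 μM glutamate. Cells were held at −40 mV in 90 mM NaCl, 1.0 KCl, 0.5 BaCl2, 0.005 EDTA and 10 HEPES, pH 7.4, at 23°C. Compounds were diluted from 20 mM DMSO stocks, final DMSO 0.05-0.5%. Concentration-effect curves were recorded.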

Rattus norvegicus [6] = species: Rattus norvegicus; experiment: Selectivity ratio of IC50 for rat recombinant GLuR1 to IC50 for rat recombinant NR1-NR2D receptor
Procedure, shortened: (§2)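 Ratio of fitted IC50 values, either NR2A/NR2D or GluR1/NR2D, from two-electrode voltage-clamp Hill fits in oocytes. Where noted, calculated from IC50 values rounded to the nearest μM.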

Rattus norvegicus [7] = species: Rattus norvegicus; experiment: Selectivity ratio of IC50 for rat recombinant NR1-NR2A receptor to IC50 for rat recombinant NR1-NR2D receptor; procedure, shortened: as §2
[8] = target: T1, Ionotropic glutamate receptor NMDA 1/2D (Rattus norvegicus) (UniProt P35439+Q62645); experiment: Antagonist activity at rat recombinant NR1-NR2D receptor expressed in Xenopus oocytes at 10 uM at holding potential of -40mV by two-electrode voltage-clamp electrophysiology; type: functional, cell-based; details: Oocyte
[9] = target: T1, Ionotropic glutamate receptor NMDA 1/2D (Rattus norvegicus); experiment: Antagonist activity at rat recombinant NR1-NR2D receptor expressed in Xenopus oocytes at 10 uM at holding potential of +40mV by two-electrode voltage-clamp electrophysiology; type: functional, cell-based; details: Oocyte
[10] = target: T1, Ionotropic glutamate receptor NMDA 1/2D (Rattus norvegicus); experiment: Antagonist activity at rat recombinant NR1-NR2D receptor expressed in Xenopus oocytes at 30 uM at holding potential of -40mV by two-electrode voltage-clamp electrophysiology in presence of up to 1000/300 uM of glutamate/glycine; type: functional, cell-based; details: Oocyte
Procedure, shortened: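 NR1/NR2D oocytes held at −40 mV. Inhibition by 30 μM compound was compared with glutamate/glycine at 100/30 μM and raised to 1000/300 μM, to test whether higher agonist surmounts block. n=4.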

Row | SMILES | pIC50 [1] | pIC50 [2] | pIC50 [3] | pIC50 [4] | pIC50 (Glutamate receptor 1) | Ratio IC50 (Rattus norvegicus [7]) | Activity [8] | Activity [9] | Activity [10] | IC50 [5] | Ratio IC50 (Rattus norvegicus [6])
1 | O=C(O)c1cccc(-n2c(/C=C/c3ccccc3[N+](=O)[O-])nc3ccccc3c2=O)c1 | 4.77 | 4.70 | 5.10 | 5.15 | 5.30 | – | – | – | – | Not Active | –
2 | COc1ccc(-n2c(/C=C/c3ccccc3[N+](=O)[O-])nc3ccccc3c2=O)cc1 | < 3.52 | – | 3.84 | 3.90 | 3.65 | – | – | – | – | Not Active | –
3 | COc1ccccc1-n1c(/C=C/c2ccc([N+](=O)[O-])cc2)nc2ccccc2c1=O | < 3.52 | < 3.52 | < 3.52 | 3.54 | < 3.52 | > 1 | – | – | – | Not Active | 1
4 | COc1ccc(-n2c(/C=C/c3ccc([N+](=O)[O-])cc3)nc3ccccc3c2=O)cc1 | < 3.52 | 4.01 | 3.74 | 3.66 | < 3.52 | – | – | – | – | Not Active | –
5 | O=C(O)c1ccc(-n2c(/C=C/c3ccccc3[N+](=O)[O-])nc3ccccc3c2=O)cc1 | 4.96 | 4.77 | 5.10 | – | – | – | – | – | – | Not Active | –
6 | COc1cccc(-n2c(/C=C/c3ccccc3[N+](=O)[O-])nc3ccccc3c2=O)c1 | < 3.52 | – | < 3.52 | < 3.52 | < 3.52 | – | – | – | – | Not Active | 1
7 | COc1cccc(-n2c(/C=C/c3ccc([N+](=O)[O-])cc3)nc3ccccc3c2=O)c1 | < 3.52 | – | < 3.52 | < 3.52 | < 3.52 | – | – | – | – | Not Active | 1
8 | COc1ccccc1-n1c(/C=C/c2ccccc2[N+](=O)[O-])nc2ccccc2c1=O | 5.40 | 5.15 | 5.40 | 5.30 | 4.85 | – | – | – | – | Not Active | –
9 | COc1cccc(-n2c(/C=C/c3cccc([N+](=O)[O-])c3)nc3ccccc3c2=O)c1 | < 3.52 | 3.58 | 3.69 | 3.73 | < 3.52 | 2 | – | – | – | Not Active | 2
10 | O=C(O)c1ccccc1-n1c(/C=C/c2ccc([N+](=O)[O-])cc2)nc2ccccc2c1=O | < 3.52 | 3.71 | < 3.52 | 3.56 | < 3.52 | – | – | – | – | Not Active | –
11 | O=C(O)c1ccccc1-n1c(/C=C/c2cccc([N+](=O)[O-])c2)nc2ccccc2c1=O | < 3.52 | 3.63 | 3.59 | 3.83 | < 3.52 | – | – | – | – | Not Active | –
12 | COc1ccc(-n2c(/C=C/c3cccc([N+](=O)[O-])c3)nc3ccccc3c2=O)cc1 | < 3.52 | < 3.52 | 3.82 | 3.77 | 3.75 | – | – | – | – | Not Active | –
13 | COc1ccccc1-n1c(/C=C/c2cccc([N+](=O)[O-])c2)nc2ccccc2c1=O | < 3.52 | – | < 3.52 | < 3.52 | < 3.52 | – | – | – | – | Not Active | 1
14 | O=c1c2cc(I)ccc2nc(/C=C/c2cccnc2)n1-c1ccccc1 | 3.88 | < 3.52 | < 3.52 | 3.97 | < 3.52 | 1 | – | – | – | – | 3
15 | O=c1c2ccccc2nc(/C=C/c2cccnc2)n1-c1ccccc1 | 4.40 | 4.29 | 3.85 | 4.46 | 4.13 | 1 | – | – | – | – | 2
16 | O=C(O)c1cccc(-n2c(/C=C/c3ccc([N+](=O)[O-])cc3)nc3ccccc3c2=O)c1 | 3.87 | 3.75 | 4.48 | 4.57 | < 3.52 | – | – | – | – | Not Active | –
17 | Cc1ccc2nc(/C=C/c3ccccc3)n(-c3ccc(C(=O)O)cc3)c(=O)c2c1 | 4.41 | 4.60 | 4.66 | 4.59 | 4.68 | 2 | – | – | – | – | 1

Continued, in another order:

Row | pIC50 [1] | pIC50 [2] | pIC50 [3] | pIC50 [4] | pIC50 (Glutamate receptor 1) | Ratio IC50 (Rattus norvegicus [7]) | Activity [8] | Activity [9] | Activity [10] | SMILES | IC50 [5] | Ratio IC50 (Rattus norvegicus [6])
18 | 4.19 | 4.03 | 4.82 | 4.82 | < 3.52 | – | – | – | – | O=C(O)c1ccc(-n2c(/C=C/c3ccc([N+](=O)[O-])cc3)nc3ccccc3c2=O)cc1 | Not Active | –
19 | 4.55 | 4.74 | 5.52 | 5.40 | 4.30 | 7 | – | – | – | CCCc1ccc2nc(/C=C/c3cccc([N+](=O)[O-])c3)n(-c3ccc(C(=O)O)cc3)c(=O)c2c1 | – | 13
20 | 4.14 | 3.96 | 4.74 | 5.05 | 3.66 | 8 | – | – | – | COc1cccc(/C=C/c2nc3ccc(OC)cc3c(=O)n2-c2ccc(C(=O)O)cc2)c1 | – | 24
21 | 4.00 | 4.01 | 5.22 | 5.15 | 3.70 | 14 | – | – | – | CC(C)c1ccc2nc(/C=C/c3cccc([N+](=O)[O-])c3)n(-c3ccc(C(=O)O)cc3)c(=O)c2c1 | – | 29
22 | 4.68 | 4.52 | 4.92 | 5.05 | 4.49 | – | Active | Active | Active | O=C(O)c1ccc(-n2c(/C=C/c3cccc([N+](=O)[O-])c3)nc3ccccc3c2=O)cc1 | Not Active | –
23 | 4.96 | 5.52 | 5.70 | 5.70 | 5.30 | 6 | – | – | – | O=C(O)c1ccc(-n2c(/C=C/c3cccc([N+](=O)[O-])c3)nc3ccc(-c4ccccc4)cc3c2=O)cc1 | – | 3
24 | 4.00 | 4.16 | 4.72 | 4.82 | 4.49 | – | – | – | – | O=C(O)c1cccc(-n2c(/C=C/c3cccc([N+](=O)[O-])c3)nc3ccccc3c2=O)c1 | Not Active | –
25 | 4.74 | 5.22 | 6.00 | 6.22 | 4.51 | 18 | – | – | – | O=C(O)c1ccc(-n2c(/C=C/c3cccc([N+](=O)[O-])c3)nc3ccc(I)cc3c2=O)cc1 | – | 52
26 | 4.77 | 4.89 | 5.70 | 6.00 | 5.10 | 17 | – | – | – | O=C(O)c1ccc(-n2c(/C=C/c3cccc([N+](=O)[O-])c3)nc3ccc(Br)cc3c2=O)cc1 | – | 8
